Experimental data taken from ChEMBL document CHEMBL1137638, “TEM-158 (CMT-9), a new member of the CMT-type extended-spectrum beta-lactamases” (Antimicrob Agents Chemother, 2007).
Calls of active or inactive are those of the source. No cut-off for these calls is given here.

Tests used:
[1] = tested on: Escherichia coli; assay: Antibacterial activity against Escherichia coli BER1 producing TEM-158 by microdilution method; type: functional, organism-based
[2] = tested on: Escherichia coli; assay: Activity of Escherichia coli DH5alpha beta-lactamase TEM-12 by microacidimetric method
Procedure, shortened: (§1)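 Each beta-lactamase was purified to homogeneity. Kinetic constants (kcat, Km) for beta-lactam substrates, including penicillins, were determined by computerized microacidimetry.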

[3] = tested on: Escherichia coli; assay: Ratio of Kcat/Km for Escherichia coli DH5alpha beta-lactamase TEM-12 to Kcat/Km for Escherichia coli DH5alpha beta-lactamase TEM-158; procedure, shortened: as §1
[4] = tested on: Escherichia coli; assay: Antibacterial activity against Escherichia coli BER1 producing beta-lactamase TEM-158; type: functional, organism-based
[5] = tested on: Escherichia coli; assay: Ratio of Kcat to Km for Escherichia coli DH5alpha beta-lactamase TEM-12; parameters: unit not given here; procedure, shortened: as §1
[6] = tested on: Escherichia coli; assay: Activity of Escherichia coli CF0042 beta-lactamase TEM-35 by microacidimetric method; procedure, shortened: as §1
[7] = tested on: Escherichia coli str. K-12 substr. DH10B
[8] = tested on: Escherichia coli; assay: Ratio of Kcat/Km for Escherichia coli DH5alpha beta-lactamase TEM-1 to Kcat/Km for Escherichia coli DH5alpha beta-lactamase TEM-158; procedure, shortened: as §1
[9] = tested on: Escherichia coli; assay: Ratio of Kcat/Km for Escherichia coli DH5alpha beta-lactamase TEM-35 to Kcat/Km for Escherichia coli DH5alpha beta-lactamase TEM-158; procedure, shortened: as §1
[10] = tested on: Escherichia coli; assay: Ratio of Kcat to Km for Escherichia coli CF0042 beta-lactamase TEM-35; parameters: unit not given here; procedure, shortened: as §1

Structure (SMILES)	Activity [1]	Km [2] [µM]	kcat [2] [s⁻¹]	Ratio [3]	Activity [4]	kcat/Km [5]	kcat [6] [s⁻¹]	kcat [7] [s⁻¹]	Ratio [8]	Ratio [9]	kcat/Km [10]	Km [6] [µM]
C[C@H]1[C@H](NC(=O)/C(=N\OC(C)(C)C(=O)O)c2csc(N)n2)C(=O)N1S(=O)(=O)O	inactive	247	2	4	inactive	0.008	< 0.1					
CO[C@@]1(NC(=O)Cc2cccs2)C(=O)N2C(C(=O)O)=C(COC(N)=O)CS[C@@H]21	inactive			4	inactive							
CC(C)(O/N=C(\C(=O)N[C@@H]1C(=O)N2C(C(=O)[O-])=C(C[n+]3ccccc3)CS[C@H]12)c1csc(N)n1)C(=O)O	inactive	254	11.1	4	inactive	0.04	< 0.1	16				
CCN1CCN(C(=O)N[C@@H](C(=O)N[C@@H]2C(=O)N3[C@@H]2SC(C)(C)[C@@H]3C(=O)O)c2ccccc2)C(=O)C1=O	inactive	15	89	8	inactive	6	945		8	8	2.9	320
CC(=O)OCC1=C(C(=O)O)N2C(=O)[C@@H](NC(=O)Cc3cccs3)[C@H]2SC1	inactive	327	46	4	inactive	0.02	52				0.04	1200
CC1(C)S[C@@H]2[C@H](NC(=O)Cc3ccccc3)C(=O)N2[C@H]1C(=O)O		7	80	8		11	1050		8	8	7.5	140
CO/N=C(\C(=O)N[C@@H]1C(=O)N2C(C(=O)O)=C(COC(N)=O)CS[C@H]12)c1ccco1	inactive			4	inactive							
CO/N=C(\C(=O)N[C@@H]1C(=O)N2C(C(=O)O)=C(COC(C)=O)CS[C@H]12)c1csc(N)n1	inactive	320	10.6	4	inactive	0.03	< 0.1					
CO/N=C(\C(=O)N[C@@H]1C(=O)N2C(C(=O)[O-])=C(C[N+]3(C)CCCC3)CS[C@H]12)c1csc(N)n1	inactive			4	inactive							
CC1(C)S[C@@H]2[C@H](NC(=O)[C@H](C(=O)O)c3ccsc3)C(=O)N2[C@H]1C(=O)O	inactive	12	19	8	inactive	1.6	125		8	8	0.4	320
CC1(C)S[C@@H]2[C@H](NC(=O)[C@H](N)c3ccc(O)cc3)C(=O)N2[C@H]1C(=O)O	inactive	7.5	60	4	inactive	8	900		8	8	8.5	245
C[C@@H](O)[C@H]1C(=O)N2C(C(=O)O)=C(SCCNC=N)C[C@H]12	inactive			4	inactive							
